From ChEMBL document CHEMBL1141015, “Discovery of diacylphloroglucinols as a new class of GPR40 (FFAR1) agonists” (Bioorg Med Chem Lett, 2008)
The source made the active and inactive calls. The calls are words filed in the database; no cut-off is given here.

How the values were obtained:
[1] = target: T1, Free fatty acid receptor 1 (Homo sapiens, UniProt O14842); assay: Agonist activity at GPR40 expressed in CHO cells by FLIPR assay; assay type: functional, cell-based
Summary of the method: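 CHO-K1 cells stably transfected with hGPR40 (pCDN vector), seeded and grown 48 h, loaded 1 h with Fluo-4AM in 10 mM Hepes/Ca²⁺/2.5 mM probenecid HBSS pH 7.5, washed thrice, held at 37 °C. FlexStation calcium flux read as fold over control. EC50 from dose–response curves; efficacy as % of maximal linoleic acid response. Mock-transfected CHO-K1 run in parallel.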

[2] = target: T1, Free fatty acid receptor 1; assay: Agonist activity at human GPR40 expressed in CHOK1 cells assessed as effect on calcium flux at 10 uM by fluorescence assay; assay type: functional, cell-based; conditions: CHO-K1
Summary of the method: (§1)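 CHO K1 cells stably transfected with hGPR40 (vector pCDN), seeded 10,000 cells/well on poly-D-lysine plates, 48 h culture; loaded 1 h with 2.5 µM Fluo-4AM in 10 mM Hepes, 2.5 mM probenecid, HBSS pH 7.5, washed thrice, 37 °C; Ca²⁺ flux read on FlexStation as fold over control; mock-transfected CHO K1 cells run in parallel for specificity.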

[3] = target: T1, Free fatty acid receptor 1; assay: Agonist activity at human GPR40 expressed in CHOK1 cells assessed as fold increase in calcium flux at 10 uM by fluorescence assay relative to control; assay type: functional, cell-based; conditions: CHO-K1; summary of the method: as §1
[4] = target: T1, Free fatty acid receptor 1; assay: Activity at human GPR40 expressed in CHOK1 cells assessed as inhibition of linoleic acid-induced calcium flux by fluorescence assay; assay type: functional, cell-based; conditions: CHO-K1
[5] = target: T1, Free fatty acid receptor 1; assay: Activation at GPR40 expressed in HEK293 cells at 100 uM by calcium mobilization-based FLIPR assay; assay type: functional, cell-based
[6] = target: T1, Free fatty acid receptor 1; assay: Agonist activity at GPR40; assay type: functional
[7] = target: T1, Free fatty acid receptor 1; assay: Agonist activity at human GPR40 expressed in CHOK1 cells by fluorescence assay; assay type: functional, cell-based, CHO-K1; summary of the method: as §1
HIT-T15 = assay: Induction of insulin secretion in Syrian golden hamster HIT-T15 cells at 10 uM; assay type: functional, cell-based; conditions: Mesocricetus auratus
Summary of the method: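 HIT-T15 hamster pancreatic cells treated with 10 µM compound; insulin secretion measured, with linoleic acid as reference.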

[8] = target: T1, Free fatty acid receptor 1; assay: Agonist activity at human GPR40 expressed in CHOK1 cells assessed as maximal response at 10 uM by fluorescence assay relative to linoleic acid; assay type: functional, cell-based; conditions: CHO-K1; summary of the method: as §1
[9] = target: T1, Free fatty acid receptor 1; assay: Agonist activity at GPR40 at 100 uM; assay type: functional
[10] = target: Free fatty acid receptor 1 (Mus musculus, UniProt Q76JU9); assay: Agonist activity at mouse GPR40 expressed in HEK293 cells; assay type: functional, cell-based
Chain of Free fatty acid receptor 1 (Mus musculus, UniProt Q76JU9) (Q76JU9 whole entry): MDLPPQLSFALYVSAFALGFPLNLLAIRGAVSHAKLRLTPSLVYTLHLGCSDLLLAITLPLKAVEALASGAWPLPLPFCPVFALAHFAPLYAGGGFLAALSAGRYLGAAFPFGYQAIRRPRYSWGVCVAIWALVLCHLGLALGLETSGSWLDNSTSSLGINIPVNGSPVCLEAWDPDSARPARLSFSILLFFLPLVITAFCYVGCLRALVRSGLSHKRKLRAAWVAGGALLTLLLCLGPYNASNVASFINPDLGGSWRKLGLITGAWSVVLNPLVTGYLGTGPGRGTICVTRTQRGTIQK

T1 sequence (O14842 whole entry): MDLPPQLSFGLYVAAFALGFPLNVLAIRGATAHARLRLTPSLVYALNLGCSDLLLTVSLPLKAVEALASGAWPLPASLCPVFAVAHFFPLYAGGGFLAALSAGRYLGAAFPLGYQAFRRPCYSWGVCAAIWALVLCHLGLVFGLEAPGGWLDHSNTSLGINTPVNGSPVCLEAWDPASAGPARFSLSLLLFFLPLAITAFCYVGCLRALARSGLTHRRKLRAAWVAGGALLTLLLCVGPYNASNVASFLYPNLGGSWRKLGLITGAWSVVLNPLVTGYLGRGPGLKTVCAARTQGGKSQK

Row | Activity [2] | fold change (FC) [3] | Activity [4] | Compound | further results
1 | – | – | – | CCCCOc1ccc(C)cc1-c1ccc(COc2ccc3c(c2)CCC[C@H]3CC(=O)O)cc1 | EC50 [1]: < 100 nM
2 | inactive | 1.21 | inactive | CCCCCCCC(=O)c1c(O)cc(O)c(C(=O)CCCCCCC)c1O | –
3 | – | – | – | O=C(O)CCc1ccc2oc(Nc3cccc(Cl)c3Cl)nc2c1 | Activity [5]: 111%
4 | – | – | – | CC#CC(CC(=O)O)c1ccc(OC2CCc3cc(-c4cccs4)ccc32)cc1 (stereo unspecified) | EC50 [6]: 10 nM
5 | inactive | 1 | inactive | O=C(O)CCCC(=O)c1c(O)cc(O)cc1O | –
6 | Active | 2.31 | – | CC(C)C(=O)c1c(O)cc(O)c(C(=O)C(C)C)c1O | EC50 [7]: 8000 nM; Activity (HIT-T15): Active; Activity [8]: 88.7%
7 | – | – | – | Cc1cc(OCC2(C)COC2)cc(C)c1-c1cccc(COc2ccc(C3CC3C(=O)O)cc2)c1 (stereo unspecified) | Activity [9]: 119%
8 | inactive | 1.19 | inactive | CCCCCCCCCCCCCCCCCC(=O)c1c(O)cc(O)c(C(=O)CCCCCCCCCCCCCCCCC)c1O | –
9 | inactive | 1 | inactive | CC(C)CC(=O)c1c(O)cc(O)c(C(=O)CCCC(=O)O)c1O | –
10 | – | – | – | O=C(O)CCc1ccc(OCc2ccc(CC(CCc3ccccn3)c3nc(-c4ccccc4)cs3)cc2)cc1 (stereo unspecified) | EC50 [6]: 19 nM
11 | – | – | – | O=C(O)[C@H]1[C@@H]2Oc3cc(Oc4ccc(C(F)(F)F)cc4Cl)ccc3[C@@H]21 | EC50 [1]: 0.1 nM
12 | inactive | 1.35 | inactive | CCCCOc1cc(OCCCC)c(C(=O)CC(C)C)c(O)c1C(=O)CC(C)C | –
13 | Active | 1.89 | – | CC(C)CC(=O)c1c(O)cc(O)c(C(=O)CC(C)C)c1O | EC50 [7]: 6000 nM; Activity (HIT-T15): Active; Activity [8]: 102%
14 | – | – | – | CCCCCCCCC1SC(=O)NC1=O (stereo unspecified) | EC50 [10]: 7940 nM
15 | Active | 2.55 | – | CCCCC/C=C\C/C=C\CCCCCCCC(=O)O [LINOLEIC ACID] | EC50 [7]: 540 nM; EC50 [6]: 540 nM
16 | inactive | 1.02 | inactive | CC(C)CC(=O)c1c(O)cc(OCCO)c(C(=O)CC(C)C)c1O | –
17 | Active | 2.33 | – | CCCCCCCCCCCC(=O)c1c(O)cc(O)c(C(=O)CCCCCCCCCCC)c1O [DIDODECANOYLPHLOROGLUCINOL] | EC50 [7]: 70 nM; Activity (HIT-T15): Active; Activity [8]: 100%
18 | inactive | 1.11 | inactive | CC(C)CC(=O)c1c(O)c(Cc2c(O)c(C(=O)CC(C)C)c(O)c(C(=O)CC(C)C)c2O)c(O)c(C(=O)CC(C)C)c1O | –
19 | inactive | 1.21 | inactive | O=C(CCl)c1c(O)cc(O)c(C(=O)CCl)c1O | –
20 | Active | 2.12 | – | CCCCc1c(O)c(C(=O)CC(C)C)c(O)c(C(=O)CC(C)C)c1O | EC50 [7]: 970 nM; Activity [8]: 84.5%
21 | inactive | 1.12 | inactive | CC(C)CC(=O)c1c(O)cc(O)cc1O | –
22 | – | – | – | Cc1cccc(C)c1-c1cccc(COc2ccc(Cn3oc(=O)[nH]c3=O)cc2)c1 | EC50 [6]: 260 nM
23 | inactive | 1.02 | inactive | CCCCCCCCCCCCCCCC(=O)c1c(O)cc(O)c(C(=O)CCCCCCCCCCCCCCC)c1O | –
24 | inactive | 1.46 | inactive | CCCCOc1cc(O)c(C(=O)CC(C)C)c(OCCCC)c1C(=O)CC(C)C | –
25 | inactive | 1.02 | inactive | CCCCOc1cc(O)c(C(=O)CC(C)C)c(O)c1C(=O)CC(C)C | –
26 | inactive | 1.01 | inactive | O=C(/C=C/C(=O)c1c(O)cc(O)cc1O)c1c(O)cc(O)cc1O | –
27 | – | – | – | O=C(O)CCCCCCCNc1ncc(-c2ccccc2)c(-c2ccccc2)n1 | Activity [5]: 104%
